Assay [1] is filed under the species Cavia porcellus. The experiment in a line: Irreversible antagonism to morphine was evaluated after 30 min incubation of GPI with the compound at 200 nM conc. The assay is classed as functional. Put shortly: (§1)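 Guinea pig ileal longitudinal muscle was incubated with compound at the stated concentrations for 30 min, then washed 20 times. […] Result is the agonist IC50 after treatment divided by the control agonist IC50 in the same preparation.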

The species entered for assay [2] is Cavia porcellus. The assay can be described thus: Irreversible antagonism to morphine was evaluated after 30 min incubation of GPI with the compound at 20 nM conc. In kind it is functional. Put shortly: as §1
Assay [3] is filed under the species Cavia porcellus. The assay can be described thus: Irreversible antagonism to nalorphine was evaluated after 30 min incubation of GPI with the compound at 200 nM conc. In kind it is functional. The method in brief:
as §1

Assay [4] is filed under the species Cavia porcellus. The experiment in a line: Irreversible antagonism to nalorphine was evaluated after 30 min incubation of GPI with the compound at 20 nM conc. The assay is classed as functional. Put shortly: as §1
For assay [5], the species on record is Cavia porcellus. The experiment in a line: Agonistic potency on the guinea pig ileal longitudinal muscle (GPI) relative to morphine. The assay is classed as functional, Muscle tissue. The method in brief: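 Isolated guinea pig ileal longitudinal muscle was prepared by the Rang method. […] Only inhibition of contraction greater than 80% was counted.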
For assay [6], the species on record is Mus musculus. The assay can be described thus: Antagonist potency relative to DADLE at 20 nM concentration. In kind it is functional. Put shortly: (§2)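 Mouse vas deferens (Henderson method) was pretreated with compound for 30 min, then washed 20 times. […] Result is the agonist IC50 after treatment divided by the control IC50 in the same tissue. Where the agonist fell short of a full (>70%) response, an IC30 ratio was estimated from the plotted curves.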

For assay [7], the species on record is Mus musculus. The assay can be described thus: Antagonist potency relative to DADLE at 200 nM concentration. In kind it is functional. Put shortly: as §2
The species named for assay [8] is Mus musculus. The assay can be described thus: Antagonist potency relative to morphine at 20 nM concentration. In kind it is functional. The method in brief:
as §2

For assay [9], the species on record is Mus musculus. The experiment in a line: Antagonist potency relative to morphine at 200 nM concentration. In kind it is functional. The method in brief: as §2
Assay [10] is filed under the species Mus musculus. The experiment in a line: (§3) Agonist activity measured on mouse vas deferens (MVD). In kind it is functional.
Assay [11] is filed under the species Mus musculus. The assay can be described thus: Percent of maximum inhibition of contraction of mouse vas deferens (MVD). In kind it is functional.
The species entered for assay [12] is Cavia porcellus. The assay can be described thus: Agonistic activity on the guinea pig ileal longitudinal muscle (GPI) relative to morphine at a dose of 1 uM. In kind it is functional, Muscle tissue.
The species entered for assay [13] is Cavia porcellus. The assay can be described thus: Irreversible antagonism to ethylketazocine (EK) was evaluated after 30 min incubation of GPI with the compound at 1000 nM conc. In kind it is functional. The method in brief:
as §1

For assay [14], the species on record is Mus musculus. Described as §3. The assay is classed as functional, organism-based.
The species named for assay [15] is Cavia porcellus. The experiment in a line: Irreversible antagonism to morphine was evaluated after 30 min incubation of GPI with the compound at 1000 nM conc. The assay is classed as functional. Put shortly: as §1
The species named for assay [16] is Cavia porcellus. The experiment in a line: Irreversible antagonism to ethylketazocine (EK) was evaluated after 30 min incubation of GPI with the compound at 200 nM conc. The assay is classed as functional. Put shortly:
as §1

The species entered for assay [17] is Cavia porcellus. The assay can be described thus: Irreversible antagonism to ethylketazocine (EK) was evaluated after 30 min incubation of GPI with the compound at 20 nM conc. In kind it is functional. Put shortly:
as §1

For assay [18], the species on record is Cavia porcellus. The experiment in a line: Irreversible antagonism to ethylketazocine (EK) was evaluated after 30 min incubation of GPI with the compound at 500 nM conc. The assay is classed as functional. Put shortly:
as §1

For assay [19], the species on record is Cavia porcellus. The assay can be described thus: Irreversible antagonism to morphine was evaluated after 30 min incubation of GPI with the compound at 500 nM conc. In kind it is functional. The method in brief: as §1
For assay [20], the species on record is Mus musculus. The experiment in a line: Antagonist potency relative to DADLE at 100 nM concentration. The assay is classed as functional. Put shortly:
as §2

For assay [21], the species on record is Mus musculus. The assay can be described thus: Antagonist potency relative to morphine at 100 nM concentration. The assay is classed as functional. The method in brief: as §2
The species entered for assay [22] is Mus musculus. The assay can be described thus: Irreversible antagonistic potency in mouse vas deferens (MVD). The assay is classed as functional. Put shortly:
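Mouse vas deferens (Henderson method) was pretreated with compound for 30 min, then washed 20 times. Where the agonist fell short of a full (>70%) response, an IC30 ratio was estimated from the plotted curves.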

The species entered for assay [23] is Cavia porcellus. The experiment in a line: Irreversible antagonistic potency in guinea pig ileal longitudinal muscle (GPI). The assay is classed as functional. To be noted: Muscle tissue.

On to `COC(=O)/C=C\C(=O)N[C@H]1CC[C@@]2(O)C3Cc4ccc(O)c5c4C2(CCN3CC2CC2)[C@H]1O5` (stereo partly specified), for which the IC50 ratio is given as 1.1 in the assay filed under Cavia porcellus [1]; 0.95 in the assay listed under Cavia porcellus [2]; 0.98 in the assay listed under Cavia porcellus [3]; 0.49 in the assay filed under Cavia porcellus [4]; 0.8 in the assay listed under Cavia porcellus [5].

On to `CCC(=O)N[C@H]1CCC2(O)C3Cc4ccc(O)c5c4C2(CCN3CC2CC2)[C@H]1O5` (stereo partly specified), for which the IC50 ratio in the assay listed under Cavia porcellus [1] is listed as 1; in the assay filed under Cavia porcellus [2] it was 1.1; in the assay filed under Cavia porcellus [3], 0.9; in the assay listed under Cavia porcellus [4], 0.7; in the assay filed under Cavia porcellus [5], 2.9.

In the case of `Oc1ccc2c3c1O[C@H]1[C@H](N=C=S)CC[C@@]4(O)C(C2)N(CC2CC2)CCC314` (stereo partly specified), the IC50 ratio is 14.9 in the assay listed under Cavia porcellus [1]; 6.9 in the assay listed under Cavia porcellus [2]; 1.4 in the assay filed under Cavia porcellus [3]; 1.5 in the assay filed under Cavia porcellus [4]; 1.9 in the assay listed under Cavia porcellus [5]; 1.8 in the assay filed under Mus musculus [6]. In addition, the figures for the IC50 ratio in the assay filed under Mus musculus [7], in the assay listed under Mus musculus [8] and in the assay filed under Mus musculus [9] were 6.9, 13.8 and 120, respectively. In the assay listed under Mus musculus [10], this compound returned an IC30 of 100 nM. Also, the max inhibition in the assay filed under Mus musculus [11] stood at 43%.

In the assay filed under Cavia porcellus [12], `O=C(CI)N[C@@H]1CCC2(O)C3Cc4ccc(O)c5c4C2(CCN3CC2CC2)[C@H]1O5` (stereo partly specified) showed a max inhibition of 55%. Further, the IC50 ratio in the assay filed under Cavia porcellus [13] is on record as 0.7; in the assay filed under Cavia porcellus [1] it was 2.1; in the assay filed under Cavia porcellus [2], 2.4; in the assay listed under Cavia porcellus [3] it was 1.2; in the assay filed under Cavia porcellus [4] it was 1.2; in the assay listed under Mus musculus [7], 1.8. Further, the IC50 ratio in the assay listed under Mus musculus [9] is given as 20. The compound further had an IC50 in the assay listed under Mus musculus [14] of over 1000 nM.

As for `C=CC(=O)N[C@@H]1CCC2(O)C3Cc4ccc(O)c5c4C2(CCN3CC2CC2)[C@H]1O5` (stereo partly specified), in the assay filed under Cavia porcellus [12], the max inhibition was found to be 40%. In addition, the IC50 ratio in the assay filed under Cavia porcellus [13] worked out at 1.5; in the assay filed under Cavia porcellus [15], 2.9; in the assay listed under Cavia porcellus [1] it was 4.2; in the assay listed under Cavia porcellus [2], 1.9; in the assay listed under Cavia porcellus [3], 1.4; in the assay filed under Cavia porcellus [4] it was 1.1.

On to `COC(=O)/C=C\C(=O)N[C@@H]1CC[C@@]2(O)C3Cc4ccc(O)c5c4C2(CCN3CC2CC2)[C@H]1O5` (stereo partly specified), for which the IC50 ratio in the assay filed under Cavia porcellus [1] is recorded as 0.63; in the assay filed under Cavia porcellus [2], 1.5; in the assay listed under Cavia porcellus [3] it was 0.6; in the assay filed under Cavia porcellus [4], 1; in the assay listed under Cavia porcellus [5] it was 1.1.

`COC(=O)/C=C/C(=O)N[C@H]1CC[C@@]2(O)[C@H]3Cc4ccc(O)c5c4[C@@]2(CCN3CC2CC2)[C@H]1O5`: the IC50 ratio was 0.86 in the assay filed under Cavia porcellus [16]; 0.87 in the assay filed under Cavia porcellus [1]; 1.2 in the assay listed under Cavia porcellus [2]; 0.92 in the assay listed under Cavia porcellus [4]; 7.3 in the assay filed under Cavia porcellus [5]; 0.37 in the assay filed under Mus musculus [7]. Moreover, the IC50 ratio in the assay listed under Mus musculus [9] is recorded as 0.52. In the assay listed under Mus musculus [10], this compound showed a 30% effect concentration (IC30) of 80 nM. The same compound had a max inhibition in the assay listed under Mus musculus [11] of 60%.

As to `C=CC(=O)N[C@H]1CCC2(O)C3Cc4ccc(O)c5c4C2(CCN3CC2CC2)[C@H]1O5` (stereo partly specified), the IC50 ratio in the assay filed under Cavia porcellus [1] is 1.2; in the assay filed under Cavia porcellus [2] it was 1.2; in the assay filed under Cavia porcellus [3], 0.8; in the assay filed under Cavia porcellus [4], 0.78; in the assay filed under Cavia porcellus [5] it was 1.5.

Turning to `O=C(CI)N[C@H]1CCC2(O)C3Cc4ccc(O)c5c4C2(CCN3CC2CC2)[C@H]1O5` (stereo partly specified), the IC50 ratio was determined as 1.1 in the assay listed under Cavia porcellus [1]; 0.97 in the assay listed under Cavia porcellus [2]; 0.87 in the assay filed under Cavia porcellus [3]; 1.2 in the assay listed under Cavia porcellus [4]; 0.49 in the assay listed under Cavia porcellus [5]; 1.2 in the assay filed under Mus musculus [7]. For the same compound, the IC50 ratio in the assay listed under Mus musculus [9] is given as 2.5. Also, the IC30 in the assay listed under Mus musculus [10] is 200 nM. This compound also returned a max inhibition in the assay listed under Mus musculus [11] of 60%.

Consider `CCC(=O)N[C@@H]1CCC2(O)C3Cc4ccc(O)c5c4C2(CCN3CC2CC2)[C@H]1O5` (stereo partly specified), for which the IC50 ratio turned out to be 1.5 in the assay listed under Cavia porcellus [1]; 1.3 in the assay listed under Cavia porcellus [2]; 0.85 in the assay filed under Cavia porcellus [3]; 1 in the assay filed under Cavia porcellus [4]; 0.81 in the assay filed under Cavia porcellus [5].

On to `Oc1ccc2c3c1O[C@H]1[C@@H](N=C=S)CC[C@@]4(O)C(C2)N(CC2CC2)CCC314` (stereo partly specified), for which the IC50 ratio is 0.8 in the assay filed under Cavia porcellus [17]; 1.4 in the assay filed under Cavia porcellus [18]; 2.4 in the assay filed under Cavia porcellus [1]; 2.1 in the assay listed under Cavia porcellus [2]; 2.3 in the assay filed under Cavia porcellus [19]; 1.2 in the assay listed under Cavia porcellus [3]. The IC50 ratio amounted to 9.6 in the assay listed under Cavia porcellus [5]; 1.2 in the assay filed under Mus musculus [6]; 6.6 in the assay filed under Mus musculus [7]; 3.1 in the assay filed under Mus musculus [8]; 10.7 in the assay listed under Mus musculus [9]. In the assay listed under Mus musculus [10], this compound yielded a concentration for an effect of 30% (IC30) of 100 nM. The max inhibition in the assay filed under Mus musculus [11] was determined as 45%.

As to `COC(=O)/C=C/C(=O)N[C@@H]1CC[C@@]2(O)[C@H]3Cc4ccc(O)c5c4[C@@]2(CCN3CC2CC2)[C@H]1O5`, the IC50 ratio in the assay listed under Cavia porcellus [13] is on record as 1.3; in the assay listed under Cavia porcellus [16], 1.2; in the assay filed under Cavia porcellus [17], 1; in the assay listed under Cavia porcellus [15], 18.8; in the assay filed under Cavia porcellus [2] it was 6; in the assay listed under Cavia porcellus [5], 5. Also, the IC50 ratio in the assay filed under Mus musculus [20] came out at 1.8; in the assay filed under Mus musculus [7] it was 1.1; in the assay filed under Mus musculus [21], 3.9; in the assay listed under Mus musculus [9], 10.6.

The compound `CC(C)C[C@@H](NC(=O)[C@H](Cc1ccccc1)NC(=O)CNC(=O)[C@@H](C)NC(=O)[C@@H](N)Cc1ccc(O)cc1)C(=O)O` [DADLE] gave an IC50 in the assay listed under Mus musculus [22] of 0.357 nM.

For `CCOc1ccc2c(c1)C1(C)CCN(CC3CC3)C(C2=O)C1C` (stereo unspecified) [ETHYLKETAZOCINE], in the assay listed under Cavia porcellus [23], the IC50 was found to be 0.973 nM.

In turn, `C=CCN1CC[C@]23c4c5ccc(O)c4O[C@H]2[C@@H](O)C=C[C@H]3[C@H]1C5` [NALORPHINE] returned an IC50 in the assay filed under Cavia porcellus [23] of 51.3 nM.

The record behind these values is ChEMBL document CHEMBL1122279, “Importance of C-6 chirality in conferring irreversible opioid antagonism to naltrexone-derived affinity labels” (J Med Chem, 1983).
